Values joined by “and” are separate entries in the source; they are usually repeats but may differ in a detail not shown here. Equal entries are not always repeated.
Test system: HEK-293T
Experiment: Multiplex assay against HEK293T
Assay type: toxicity, cell-based
Conditions: human
Method in brief: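 Cells were classed with CellPathfinder machine-learning gating, first as Hoechst high-intensity objects or normal cells, then (normal cells) as healthy, pyknosed or fragmented nuclei, and finally (pyknosed cells) as mitotic or apoptotic. Staining of live cells at seeding used Hoechst33342, BioTracker Green Microtubule Cytoskeleton Dye, MitoTracker Red and Annexin V Alexa Fluor 680, with imaging on a CQ1 microscope at 37°C and 5% CO2 after compound addition. Tubulin, mitochondrial-mass and membrane-permeability phenotypes are per cents of healthy-nucleus cells.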

[1] = 12 h, 1 µM, compound concentration 1 uM
[2] = 12 h, 10 µM, compound concentration 10 uM
[3] = 24 h, 1 µM, compound concentration 1 uM
[4] = 24 h, 10 µM, compound concentration 10 uM
[5] = 48 h, 1 µM, compound concentration 1 uM
[6] = 48 h, 10 µM, compound concentration 10 uM

SMILES: Nc1nc(-c2ccco2)c2cnn(Cc3ccccc3F)c2n1
- Population Apoptotic (%) [1]: 37% and 36%
- Population Fragmented Nuclei (%) [1]: 6% and 5%
- Population Healthy Nuclei (%) [1]: 76% and 81%
- Population Hoechst High Intensity Objects (%) [1]: 9% and 11%
- Population Membrane Permeable-Phenotype (%) [1]: 0%
- Population Mitochondria Different-Phenotype (%) [1]: 58% and 64%
- Population Mitotic Cells (%) [1]: 62% and 63%
- Population Normal (%) [1]: 90% and 88%
- Population Pyknosed Nuclei (%) [1]: 16% and 13%
- Population Tubulin-Different-Phenotype (%) [1]: 41% and 23%
- Total Cell Count [1]: 300 and 404
- Population Apoptotic (%) [2]: 33% and 40%
- Population Fragmented Nuclei (%) [2]: 7% and 6%
- Population Healthy Nuclei (%) [2]: 73% and 76%
- Population Hoechst High Intensity Objects (%) [2]: 8% and 12%
- Population Membrane Permeable-Phenotype (%) [2]: 0%
- Population Mitochondria Different-Phenotype (%) [2]: 61% and 68%
- Population Mitotic Cells (%) [2]: 66% and 60%
- Population Normal (%) [2]: 91% and 87%
- Population Pyknosed Nuclei (%) [2]: 19% and 17%
- Population Tubulin-Different-Phenotype (%) [2]: 43% and 26%
- Total Cell Count [2]: 306 and 265
- Population Apoptotic (%) [3]: 30% and 28%
- Population Fragmented Nuclei (%) [3]: 7% and 9%
- Population Healthy Nuclei (%) [3]: 77% and 81%
- Population Hoechst High Intensity Objects (%) [3]: 7% and 5%
- Population Membrane Permeable-Phenotype (%) [3]: 0%
- Population Mitochondria Different-Phenotype (%) [3]: 36% and 46%
- Population Mitotic Cells (%) [3]: 69% and 71%
- Population Normal (%) [3]: 92% and 94%
- Population Pyknosed Nuclei (%) [3]: 15% and 9%
- Population Tubulin-Different-Phenotype (%) [3]: 26% and 17%
- Total Cell Count [3]: 396 and 514
- Population Apoptotic (%) [4]: 38% and 35%
- Population Fragmented Nuclei (%) [4]: 11%
- Population Healthy Nuclei (%) [4]: 67%
- Population Hoechst High Intensity Objects (%) [4]: 6% and 10%
- Population Membrane Permeable-Phenotype (%) [4]: 2% and 0%
- Population Mitochondria Different-Phenotype (%) [4]: 52% and 59%
- Population Mitotic Cells (%) [4]: 61% and 64%
- Population Normal (%) [4]: 93% and 89%
- Population Pyknosed Nuclei (%) [4]: 21%
- Population Tubulin-Different-Phenotype (%) [4]: 31% and 23%
- Total Cell Count [4]: 334 and 328
- Population Apoptotic (%) [5]: 32% and 28%
- Population Fragmented Nuclei (%) [5]: 12% and 14%
- Population Healthy Nuclei (%) [5]: 75% and 78%
- Population Hoechst High Intensity Objects (%) [5]: 3% and 4%
- Population Membrane Permeable-Phenotype (%) [5]: 1%
- Population Mitochondria Different-Phenotype (%) [5]: 31% and 21%
- Population Mitotic Cells (%) [5]: 67% and 71%
- Population Normal (%) [5]: 96% and 95%
- Population Pyknosed Nuclei (%) [5]: 12% and 7%
- Population Tubulin-Different-Phenotype (%) [5]: 18% and 14%
- Total Cell Count [5]: 641 and 769
- Population Apoptotic (%) [6]: 36% and 28%
- Population Fragmented Nuclei (%) [6]: 16% and 13%
- Population Healthy Nuclei (%) [6]: 73% and 74%
- Population Hoechst High Intensity Objects (%) [6]: 7%
- Population Membrane Permeable-Phenotype (%) [6]: 0%
- Population Mitochondria Different-Phenotype (%) [6]: 42% and 43%
- Population Mitotic Cells (%) [6]: 63% and 71%
- Population Normal (%) [6]: 92%
- Population Pyknosed Nuclei (%) [6]: 9% and 12%
- Population Tubulin-Different-Phenotype (%) [6]: 19% and 15%
- Total Cell Count [6]: 412 and 398

SMILES: COc1cc(OC2CCN(C(C)=O)CC2)ccc1C(=O)N1CCC(N2C(=O)OCc3ccccc32)CC1
- Population Apoptotic (%) [1]: 28% and 48%
- Population Fragmented Nuclei (%) [1]: 5%
- Population Healthy Nuclei (%) [1]: 83% and 76%
- Population Hoechst High Intensity Objects (%) [1]: 7%
- Population Membrane Permeable-Phenotype (%) [1]: 0%
- Population Mitochondria Different-Phenotype (%) [1]: 37% and 59%
- Population Mitotic Cells (%) [1]: 71% and 51%
- Population Normal (%) [1]: 92%
- Population Pyknosed Nuclei (%) [1]: 11% and 18%
- Population Tubulin-Different-Phenotype (%) [1]: 26% and 21%
- Total Cell Count [1]: 477 and 381
- Population Apoptotic (%) [2]: 40% and 67%
- Population Fragmented Nuclei (%) [2]: 9% and 4%
- Population Healthy Nuclei (%) [2]: 77% and 80%
- Population Hoechst High Intensity Objects (%) [2]: 8% and 6%
- Population Membrane Permeable-Phenotype (%) [2]: 0%
- Population Mitochondria Different-Phenotype (%) [2]: 57% and 77%
- Population Mitotic Cells (%) [2]: 60% and 32%
- Population Normal (%) [2]: 91% and 93%
- Population Pyknosed Nuclei (%) [2]: 13% and 14%
- Population Tubulin-Different-Phenotype (%) [2]: 47% and 40%
- Total Cell Count [2]: 436 and 316
- Population Apoptotic (%) [3]: 28% and 48%
- Population Fragmented Nuclei (%) [3]: 9% and 7%
- Population Healthy Nuclei (%) [3]: 78% and 80%
- Population Hoechst High Intensity Objects (%) [3]: 4% and 6%
- Population Membrane Permeable-Phenotype (%) [3]: 2% and 0%
- Population Mitochondria Different-Phenotype (%) [3]: 25% and 40%
- Population Mitotic Cells (%) [3]: 71% and 51%
- Population Normal (%) [3]: 95% and 93%
- Population Pyknosed Nuclei (%) [3]: 11% and 12%
- Population Tubulin-Different-Phenotype (%) [3]: 17% and 15%
- Total Cell Count [3]: 598 and 491
- Population Apoptotic (%) [4]: 31% and 49%
- Population Fragmented Nuclei (%) [4]: 8% and 7%
- Population Healthy Nuclei (%) [4]: 78%
- Population Hoechst High Intensity Objects (%) [4]: 3% and 4%
- Population Membrane Permeable-Phenotype (%) [4]: 0%
- Population Mitochondria Different-Phenotype (%) [4]: 44% and 58%
- Population Mitotic Cells (%) [4]: 68% and 50%
- Population Normal (%) [4]: 96% and 95%
- Population Pyknosed Nuclei (%) [4]: 13% and 14%
- Population Tubulin-Different-Phenotype (%) [4]: 36% and 29%
- Total Cell Count [4]: 523 and 393
- Population Apoptotic (%) [5]: 20% and 33%
- Population Fragmented Nuclei (%) [5]: 13% and 11%
- Population Healthy Nuclei (%) [5]: 78% and 80%
- Population Hoechst High Intensity Objects (%) [5]: 3% and 2%
- Population Membrane Permeable-Phenotype (%) [5]: 1%
- Population Mitochondria Different-Phenotype (%) [5]: 19% and 23%
- Population Mitotic Cells (%) [5]: 79% and 66%
- Population Normal (%) [5]: 96% and 97%
- Population Pyknosed Nuclei (%) [5]: 8% and 7%
- Population Tubulin-Different-Phenotype (%) [5]: 13% and 12%
- Total Cell Count [5]: 902 and 655
- Population Apoptotic (%) [6]: 36%
- Population Fragmented Nuclei (%) [6]: 13% and 12%
- Population Healthy Nuclei (%) [6]: 78% and 80%
- Population Hoechst High Intensity Objects (%) [6]: 4% and 3%
- Population Membrane Permeable-Phenotype (%) [6]: 0%
- Population Mitochondria Different-Phenotype (%) [6]: 30% and 39%
- Population Mitotic Cells (%) [6]: 63%
- Population Normal (%) [6]: 95% and 96%
- Population Pyknosed Nuclei (%) [6]: 8% and 7%
- Population Tubulin-Different-Phenotype (%) [6]: 21% and 16%
- Total Cell Count [6]: 813 and 625

From ChEMBL document CHEMBL5724801, “EUbOPEN Chemogenomics Library - Multiplex” (2024)
